Results on six molecules are retold here after ChEMBL document CHEMBL1154207, “Protease inhibitors from a water bloom of the cyanobacterium Microcystis aeruginosa” (J Nat Prod, 2009).

The nature of test [1]: Inhibition of Chymotrypsin after 30 mins preincubated for 5 mins before addition of substrate. The method in brief:
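Chymotrypsin enzyme solution at 1 mg/mL in 50 mM Tris-HCl/100 mM NaCl/1 mM CaCl₂/1 mM HCl. Substrate solution was 2 mM […] in the same buffer. Samples were dissolved in ethanol and diluted in buffer. Enzyme, sample and buffer were preincubated 5 min at 37 °C, then substrate was added. Absorbance at 405 nm was read at once and after 30 min at 37 °C.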

Test [2] can be described thus: Inhibition of trypsin after 30 mins preincubated for 5 mins before addition of substrate. The method in brief:
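Trypsin enzyme solution at 1 mg/mL in 50 mM Tris-HCl/100 mM NaCl/1 mM CaCl₂. Substrate solution was 2 mM N-benzoyl-D,L-arginine-p-nitroanilide in buffer. Test sample in ethanol was diluted with buffer and preincubated with enzyme in buffer for 5 min at 37 °C before substrate addition. Color was read at 405 nm immediately and after 30 min at 37 °C.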

Some results are limits rather than exact numbers.

With `CC[C@H](C)[C@H]1C(=O)N(C)[C@@H](Cc2ccc(OC)c(Cl)c2)C(=O)N[C@@H](C(C)C)C(=O)O[C@H](C)[C@H](NC(=O)[C@H](O)CO)C(=O)N[C@@H](CCCNC(=N)N)C(=O)N[C@H]2CC[C@@H](O)N1C2=O`, the IC50 (usually the midpoint of a concentration-inhibition curve) was determined as 19.6 µM in test [1] and 3.5 µM in test [2].

In the case of `CC[C@H](C)[C@@H]1NC(=O)[C@H](Cc2ccc(OC)c(Cl)c2)N(C)C(=O)[C@H]([C@@H](C)CC)N2C(=O)[C@H](CC[C@H]2O)NC(=O)[C@H](CCCNC(=N)N)NC(=O)[C@@H](NC(=O)[C@@H](COS(=O)(=O)O)OS(=O)(=O)O)[C@@H](C)OC1=O`, the IC50 in test [1] was over 100 µM; in test [2] it was 1.7 µM.

Turning to `CC[C@H](C)[C@@H]1NC(=O)[C@H](Cc2ccc(OC)c(Cl)c2)N(C)C(=O)[C@H]([C@@H](C)CC)N2C(=O)[C@H](CC[C@H]2O)NC(=O)[C@H](CCCNC(=N)N)NC(=O)[C@@H](NC(=O)[C@H](O)COS(=O)(=O)O)[C@@H](C)OC1=O`, the IC50 was determined as 18.2 µM in test [1] and 0.7 µM in test [2].

Take `CC[C@H](C)[C@@H]1NC(=O)[C@H](Cc2ccc(O)cc2)N(C)C(=O)[C@H]([C@@H](C)CC)N2C(=O)[C@H](CC[C@H]2O)NC(=O)[C@H](CCCNC(=N)N)NC(=O)[C@@H](NC(=O)[C@@H](COS(=O)(=O)O)OS(=O)(=O)O)[C@@H](C)OC1=O`: the IC50 in test [1] was over 100 µM; in test [2], 2.2 µM.

As to `CC[C@H](C)[C@H]1C(=O)N(C)[C@@H](Cc2ccc(O)c(Cl)c2)C(=O)N[C@@H](C(C)C)C(=O)O[C@H](C)[C@H](NC(=O)[C@@H](COS(=O)(=O)O)OS(=O)(=O)O)C(=O)N[C@@H](CCCNC(=N)N)C(=O)N[C@H]2CC[C@@H](O)N1C2=O`, the IC50 in test [1] is over 100 µM; in test [2], 1.2 µM.

`CC[C@H](C)[C@H]1C(=O)N(C)[C@@H](Cc2ccc(OC)c(Cl)c2)C(=O)N[C@@H](C(C)C)C(=O)O[C@H](C)[C@H](NC(=O)[C@H](O)CO)C(=O)N[C@@H](CCCNC(=N)N)C(=O)N[C@H]2CC[C@@H](OC)N1C2=O`: the results for the IC50 in test [1] and in test [2] were 2.8 µM and 1.1 µM, respectively.
